Reference: ChEMBL document CHEMBL1629700, “Assessment of oritavancin serum protein binding across species” (Antimicrob Agents Chemother, 2010)
≈ marks a conversion by molar mass, not a printed value.

Tests used:
Staphylococcus aureus [1] = assay: Antibacterial activity against Staphylococcus aureus ATCC 29213 grown in CAMHB medium by broth microdilution method in presence of 95% dog serum; format: functional
Procedure, shortened: (§1)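 Broth microdilution MIC run in a matrix of 95% pooled serum, or 95% serum ultrafiltrate (50 kDa cutoff filter, albumin excluded), plus 5% CAMHB. Drug dilution steps were arithmetic and prepared in CAMHB. Means came from 8 replicates per condition (mouse 4 to 8). Dog serum came from beagles.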

Staphylococcus aureus [2] = assay: Antibacterial activity against Staphylococcus aureus ATCC 29213 grown in CAMHB medium by broth microdilution method in presence of 95% mouse serum ultrafiltrate; format: functional; procedure, shortened: as §1
Staphylococcus aureus [3] = assay: Antibacterial activity against Staphylococcus aureus ATCC 29213 grown in CAMHB medium by broth microdilution method; format: functional
Procedure, shortened: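 MIC determined by broth microdilution under CLSI M7-A8 conditions in cation-adjusted Mueller-Hinton broth, using arithmetic drug dilution steps.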

Staphylococcus aureus [4] = assay: Antibacterial activity against Staphylococcus aureus ATCC 29213 grown in CAMHB medium by broth microdilution method in presence of 95% dog serum ultrafiltrate; format: functional; procedure, shortened: as §1
[5] = Protein binding in human serum by broth microdilution method; format: ADME, cell-free; settings: read-out: PB (converted)
Procedure, shortened: (§2)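 Pooled serum (dog: beagle) and its ultrafiltrate (50 kDa cutoff, excludes albumin) were used. Broth microdilution MICs against S. aureus ATCC 29213 were read with arithmetic drug dilutions, made in CAMHB with 0.002% polysorbate-80, in 95% serum or 95% ultrafiltrate plus 5% CAMHB. % bound = (1 − mean MIC ultrafiltrate/mean MIC serum) × 100. Human, rat and dog used 8 replicates; mouse used 4–8.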

Staphylococcus aureus [6] = assay: Ratio of MIC for Staphylococcus aureus ATCC 29213 grown in CAMHB medium in presence of 95% human serum to MIC for Staphylococcus aureus ATCC 29213 in presence of 95% human serum ultrafiltrate; format: functional
Procedure, shortened: (§3)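 The fold increase is the mean arithmetic broth microdilution MIC in 95% serum (plus 5% CAMHB) divided by the mean MIC in 95% serum ultrafiltrate (plus 5% CAMHB). The ultrafiltrate was prepared with a 50 kDa cutoff that excludes albumin. Replicates were 8 per condition, or 4 to 8 for mouse. The same data give % bound = (1 − MIC ultrafiltrate/MIC serum) × 100.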

Staphylococcus aureus [7] = assay: Antibacterial activity against Staphylococcus aureus ATCC 29213 grown in CAMHB medium by broth microdilution method in presence of 95% rat serum ultrafiltrate; format: functional; procedure, shortened: as §1
[8] = Protein binding in dog serum by broth microdilution method; format: ADME, cell-free, Canis lupus familiaris; settings: read-out: PB (converted); procedure, shortened: as §2
Serum = assay: Protein binding in mouse serum by broth microdilution method; format: ADME, cell-free; procedure, shortened: as §2
Staphylococcus aureus [9] = assay: Antibacterial activity against Staphylococcus aureus ATCC 29213 grown in CAMHB medium by broth microdilution method in presence of 95% human serum ultrafiltrate; format: functional; procedure, shortened: as §1
Staphylococcus aureus [10] = assay: Ratio of MIC for Staphylococcus aureus ATCC 29213 grown in CAMHB medium in presence of 95% dog serum to MIC for Staphylococcus aureus ATCC 29213 in presence of 95% dog serum ultrafiltrate; format: functional; procedure, shortened: as §3
[11] = Protein binding in rat serum by broth microdilution method; format: ADME, cell-free; settings: read-out: PB (converted); procedure, shortened: as §2
Staphylococcus aureus [12] = assay: Antibacterial activity against Staphylococcus aureus ATCC 29213 grown in CAMHB medium by broth microdilution method in presence of 95% human serum; format: functional; procedure, shortened: as §1
Staphylococcus aureus [13] = assay: Ratio of MIC for Staphylococcus aureus ATCC 29213 grown in CAMHB medium in presence of 95% rat serum to MIC for Staphylococcus aureus ATCC 29213 in presence of 95% rat serum ultrafiltrate; format: functional; procedure, shortened: as §3
Staphylococcus aureus [14] = assay: Antibacterial activity against Staphylococcus aureus ATCC 29213 grown in CAMHB medium by broth microdilution method in presence of 95% mouse serum; format: functional; procedure, shortened: as §1
Staphylococcus aureus [15] = assay: Antibacterial activity against Staphylococcus aureus ATCC 29213 grown in CAMHB medium by broth microdilution method in presence of 95% rat serum; format: functional; procedure, shortened: as §1
Staphylococcus aureus [16] = assay: Ratio of MIC for Staphylococcus aureus ATCC 29213 grown in CAMHB medium in presence of 95% mouse serum to MIC for Staphylococcus aureus ATCC 29213 in presence of 95% mouse serum ultrafiltrate; format: functional; procedure, shortened: as §3
Staphylococcus aureus [17] = assay: Antibacterial activity against Staphylococcus aureus ATCC 29213 grown in CAMHB medium by broth microdilution method in presence of 0.002% polysorbate 80 and 95% rat serum ultrafiltrate; format: functional
Procedure, shortened: (§4)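 Broth microdilution with arithmetic drug dilutions prepared in CAMHB containing 0.002% polysorbate-80. Test medium was 95% pooled serum or 95% serum ultrafiltrate plus 5% CAMHB. Ultrafiltrate was made on 50 kDa cutoff ultrafilters, which exclude albumin. Means came from 8 replicates for human, rat and dog, and from 4 to 8 replicates for mouse.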

Staphylococcus aureus [18] = assay: Antibacterial activity against Staphylococcus aureus ATCC 29213 grown in CAMHB medium by broth microdilution method in presence of 0.002% polysorbate 80 and 95% mouse serum ultrafiltrate; format: functional; procedure, shortened: as §4
Staphylococcus aureus [19] = assay: Antibacterial activity against Staphylococcus aureus ATCC 29213 grown in CAMHB medium by broth microdilution method in presence of 0.002% polysorbate 80 and 95% human serum; format: functional; procedure, shortened: as §4
[20] = Plasma protein binding in rat; format: ADME, cell-free; settings: read-out: PPB
Staphylococcus aureus [21] = assay: Antibacterial activity against Staphylococcus aureus ATCC 29213 grown in CAMHB medium by broth microdilution method in presence of 0.002% polysorbate 80 and 95% dog serum ultrafiltrate; format: functional; procedure, shortened: as §4
Staphylococcus aureus [22] = assay: Antibacterial activity against Staphylococcus aureus ATCC 29213 grown in CAMHB medium by broth microdilution method in presence of 0.002% polysorbate 80 and 95% dog serum; format: functional; procedure, shortened: as §4
Staphylococcus aureus [23] = assay: Antibacterial activity against Staphylococcus aureus ATCC 29213 grown in CAMHB medium by broth microdilution method in presence of 0.002% polysorbate 80 and 95% human serum ultrafiltrate; format: functional; procedure, shortened: as §4
Staphylococcus aureus [24] = assay: Antibacterial activity against Staphylococcus aureus ATCC 29213 grown in CAMHB medium by broth microdilution method in presence of 0.002% polysorbate 80; format: functional
Procedure, shortened: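 Broth microdilution per CLSI M7-A8 in cation-adjusted Mueller-Hinton broth with 0.002% polysorbate-80. Arithmetic dilution steps of 0.5 μg/ml from 3 to 1 μg/ml, 0.1 μg/ml from 1 to 0.3, 0.05 μg/ml from 0.3 to 0.1, and 0.01 μg/ml from 0.1 to 0.04 μg/ml. Mean of 8 replicates.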

[25] = Plasma protein binding in human at 1 to 91 ug/ml by DCC adsorption method; format: ADME, cell-free; settings: read-out: PB (converted)
Albumin = Albumin (Homo sapiens, UniProt P02768); assay: Binding affinity to human serum albumin at 0.2 ug/ml; format: ADME
Albumin, sequence (P02768 whole entry): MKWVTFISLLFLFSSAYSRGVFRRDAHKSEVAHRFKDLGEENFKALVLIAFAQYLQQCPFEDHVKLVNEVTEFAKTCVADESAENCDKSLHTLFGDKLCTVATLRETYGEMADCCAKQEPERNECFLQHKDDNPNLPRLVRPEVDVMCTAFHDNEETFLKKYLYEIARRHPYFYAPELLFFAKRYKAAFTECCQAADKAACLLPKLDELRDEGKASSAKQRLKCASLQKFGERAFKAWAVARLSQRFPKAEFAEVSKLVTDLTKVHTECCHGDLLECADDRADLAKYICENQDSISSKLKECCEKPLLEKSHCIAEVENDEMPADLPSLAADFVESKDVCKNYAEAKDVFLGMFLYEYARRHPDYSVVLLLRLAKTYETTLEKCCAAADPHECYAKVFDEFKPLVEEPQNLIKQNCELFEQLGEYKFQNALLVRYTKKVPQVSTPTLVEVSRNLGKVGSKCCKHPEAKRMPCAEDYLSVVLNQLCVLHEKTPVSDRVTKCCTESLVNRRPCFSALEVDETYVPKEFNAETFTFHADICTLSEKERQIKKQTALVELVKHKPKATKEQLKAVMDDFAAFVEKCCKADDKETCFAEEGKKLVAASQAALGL

Staphylococcus aureus [26] = assay: Antibacterial activity against Staphylococcus aureus ATCC 29213 grown in CAMHB medium by broth microdilution method in presence of 0.002% polysorbate 80 and 95% rat serum; format: functional; procedure, shortened: as §4
[27] = Plasma protein binding in human by broth microdilution method; format: ADME, cell-free; settings: read-out: PPB (converted)
Staphylococcus aureus [28] = assay: Antibacterial activity against Staphylococcus aureus ATCC 29213 grown in CAMHB medium by broth microdilution method in presence of 0.002% polysorbate 80 and 95% mouse serum; format: functional; procedure, shortened: as §4

CO/N=C(\C(=O)N[C@@H]1C(=O)N2C(C(=O)O)=C(CSc3nc(=O)c(O)nn3C)CS[C@H]12)c1csc(N)n1 [CEFTRIAXONE]
MIC (Staphylococcus aureus [1]): 1.38 µg/mL
MIC (Staphylococcus aureus [2]): 3.75 µg/mL
MIC (Staphylococcus aureus [3]): 3.5 µg/mL (≈ 6.31 µM)
MIC (Staphylococcus aureus [4]): 1.09 µg/mL
fraction unbound [5]: 0.074
Ratio (Staphylococcus aureus [6]): 13.5
MIC (Staphylococcus aureus [7]): 3.88 µg/mL
fraction unbound [8]: 0.791
Protein binding (Serum): 37.5%
MIC (Staphylococcus aureus [9]): 2.88 µg/mL
Ratio (Staphylococcus aureus [10]): 1.3
fraction unbound [11]: 0.66
MIC (Staphylococcus aureus [12]): 38.8 µg/mL
Ratio (Staphylococcus aureus [13]): 1.5
MIC (Staphylococcus aureus [14]): 6 µg/mL
MIC (Staphylococcus aureus [15]): 5.88 µg/mL
Ratio (Staphylococcus aureus [16]): 1.6

CN[C@H](CC(C)C)C(=O)N[C@H]1C(=O)N[C@@H](CC(N)=O)C(=O)N[C@H]2C(=O)N[C@H]3C(=O)N[C@H](C(=O)N[C@H](C(=O)O)c4cc(O)cc(O)c4-c4cc3ccc4O)[C@H](O[C@H]3C[C@](C)(N)[C@@H](O)[C@H](C)O3)c3ccc(c(Cl)c3)Oc3cc2cc(c3O[C@@H]2O[C@H](CO)[C@@H](O)[C@H](O)[C@H]2O[C@H]2C[C@](C)(NCc3ccc(-c4ccc(Cl)cc4)cc3)[C@@H](O)[C@H](C)O2)Oc2ccc(cc2Cl)[C@H]1O [ORITAVANCIN]
MIC (Staphylococcus aureus [17]): 0.055 µg/mL
MIC (Staphylococcus aureus [18]): 0.079 µg/mL
Ratio (Staphylococcus aureus [6]): 5.5
MIC (Staphylococcus aureus [19]): 0.775 µg/mL
fraction unbound [20]: < 0.2
MIC (Staphylococcus aureus [21]): 0.061 µg/mL
Ratio (Staphylococcus aureus [10]): 7.8
MIC (Staphylococcus aureus [22]): 0.475 µg/mL
MIC (Staphylococcus aureus [23]): 0.14 µg/mL
Ratio (Staphylococcus aureus [13]): 5.7
MIC (Staphylococcus aureus [24]): 0.08 µg/mL
fraction unbound [25]: 0.143
fraction unbound at 0.2 ug/ml (Albumin): 0.21
MIC (Staphylococcus aureus [26]): 0.313 µg/mL
fraction unbound [27]: 0.125
Ratio (Staphylococcus aureus [16]): 6.8
MIC (Staphylococcus aureus [28]): 0.538 µg/mL
